Reference: paper PMC4529374 (Pharmaceutical research, 2015)
In brackets after ≈: the same amount, converted by molar mass.

How the values were obtained:
[1] = EFdA/CSIC stability in the film polymer solution; type: physicochemical; conditions: 25°C/65% R.H. and 40°C/75% R.H., 4 weeks
Method in brief: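 Drug-loaded aqueous PVA (7%, w/w) film-casting solution, about 0.5 ml per vial, was sealed against evaporation and light. EFdA: Zorbax C18, 0.4% phosphoric acid/methanol gradient, 0.8 ml/min, UV 260 nm. CSIC: Gemini C18, acetonitrile-0.075% TFA (40:60), 1.2 ml/min, UV 302 nm.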

[2] = In vitro cytotoxicity, MTT assay; type: cell-based; conditions: human, HEC-1A cells
Method in brief: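 HEC-1A cells were grown in McCoy's 5A with 10% FBS and penicillin/streptomycin at 37°C, 5% CO2, then seeded at 1×10⁴ cells/well. After 24 h, free drug (5 ng/ml–50 µg/ml) or film at the equivalent dose, or placebo film, was added for 24 h. MTT (5 mg/ml stock) was added in fresh medium for 3 h at 37°C. Formazan was dissolved in DMSO and absorbance read at 595 nm.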

[3] = CSIC solubility in water and solubilizer solutions; type: physicochemical; conditions: water
Method in brief: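 Excess CSIC was rotated at moderate speed in the solubilizer solutions at ambient temperature for 120 h. The mixture was filtered through a 0.2 µm membrane, and the filtrate was assayed by HPLC. HPLC conditions: Gemini C18 column, isocratic acetonitrile-0.075% (v/v) TFA (40:60) at 1.2 ml/min, UV detection at 302 nm, room temperature, total peak area against a linear least-squares calibration. LOQ was 0.5 µg/ml.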

HIV-1 = conditions: read-out: EC50 of CSIC; cited from earlier work

Row | SMILES | loss of drug content in film polymer solution [1] | CC50 at 24 h [2] [µg/mL] | solubility [3] [µg/mL] | EC50 (HIV-1) [nM]
1 | C#C[C@]1(CO)O[C@@H](n2cnc3c(N)nc(F)nc32)C[C@@H]1O [EFdA, 4’-ethynyl-2-fluoro-2’-deoxyadenosine] | No loss of drug content | > 50 |  | 
2 | NC(=O)c1[nH]c2ccc(Cl)cc2c1S(=O)(=O)c1ccccc1 [CSIC, 5-chloro-3-phenylsulfonylindole-2-carboxamide] | No loss of drug content | 11.4 ± 2.8 (≈ 34.1 µM) | < 0.5 | 1.2
